# Compound activity deposited in PubChem by several laboratories.
# Rows were chosen to be rich in hits. Some 3.8% of all compounds tested hit in one or more screens of this group.
# MC4R barr agon: activates human MC4R beta-arrestin recruitment; P32245; U2OS MC4R beta-arrestin complementation, luminescence; percent of melanotan II response, DMSO zero; activation, % at 8.9 µM; hit rate 0.98% among 360,000; AID 540308;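 active = activation above a per-plate cutoff, the mean activation of sample wells on that plate plus 3 SD, cut at about 8% in these data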
# Target sequence (P32245 whole entry, looked up): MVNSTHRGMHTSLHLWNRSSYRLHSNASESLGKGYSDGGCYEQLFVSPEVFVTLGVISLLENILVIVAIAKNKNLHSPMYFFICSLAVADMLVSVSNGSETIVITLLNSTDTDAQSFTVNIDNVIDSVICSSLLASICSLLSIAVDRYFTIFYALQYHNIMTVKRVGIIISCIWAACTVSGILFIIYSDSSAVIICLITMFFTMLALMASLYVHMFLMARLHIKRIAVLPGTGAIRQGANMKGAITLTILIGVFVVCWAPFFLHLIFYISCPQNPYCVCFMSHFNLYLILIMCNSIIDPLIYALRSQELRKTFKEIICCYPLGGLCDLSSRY
# CSC inhib: cancer stem cell inhibition; cancer stem cell-like cells viability, luminescence; inhibition, % at 7.5 µM; hit rate 1.1% among 300,000; in the data active = inhibition above about 75%; tested in HMLE shEcad cells
# Beta apoptosis: blocks beta cell apoptosis. hit rate 0.8% among 300,000. protection from apoptosis, % (test concentration not listed). AID 435005. INS-1E cytokine-induced death, ATP luminescence, 48 h; percent of positive-control rescue, neutral wells zero;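 active = Every replicate reaches about 75%, or at least half do and their mean reaches it too, limit read from the data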;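 note: 0% = cytokine-treated negative control wells and 100% = positive control rescue; higher means more ATP so stronger rescue from cytokine killing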
# TMEM16A inh: mouse TMEM16A channel inhibition, primary screen | HEK293 TMEM16A/YFP iodide influx fluorescence, ionomycin | Q8BHY3 | hit rate 1.2% among 310,000 | normalized B-score (activity score, 25-100; higher = stronger inhibition) at 10 µM;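 active = ratio plate-corrected score three or more library SD toward inhibition, starting fluorescence score within five deviations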;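 note: score derived from kinetic fluorescence span divided by baseline fluorescence per well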
# MC4R antag cAMP: antagonists of human melanocortin 4 receptor (MC4R); P32245; MC4R-expressing cells, MTII-stimulated cAMP, LANCE TR-FRET; inhibition, % at 6.5 µM; hit rate 0.48% among 360,000;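 active = inhibition above its plate's cutoff, the mean of tested wells on that plate plus 3 SD, cut at about 29% in these data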;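 note: 0% = Melanotan II alone and 100% = Melanotan II plus saturating MCL0020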
#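 Material: U2OS-MC4R stable cell line | Reagent: Melanotan II challenge after compound preincubation | Doses: One concentration, 6.5 µM nominal | Incubation: 30-min compound preincubation, 1-h Melanotan II challenge, 1-h detection, room temperature | Signal: TR-FRET cAMP assay | Replicates: One well per compound, no replicates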
# TMEM16A act: activates or potentiates the mouse TMEM16A chloride channel | B-score at 10 µM | hit rate 0.3% among 340,000 | Q8BHY3 | HEK293 TMEM16A/YFP-H148Q/I152L, iodide quench fluorescence; active compounds read low;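 active = fluorescence-ratio B-score plate-corrected deviation score at least 3 library SD below zero, with starting fluorescence score within 5 deviations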;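 note: channel opened by trigger with iodide after compound preincubation; score built on the fluorescence ratio of max minus min over baseline; more negative score means more quench and so TMEM16A activation or potentiation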
# * marks the source's active call; other numbers are inactive results; i = inactive; / = no result given.
SMILES,MC4R barr agon,CSC inhib,Beta apoptosis,TMEM16A inh,MC4R antag cAMP,TMEM16A act
C=CCc1cccc(/C=N/NC(=O)CNc2ccccc2)c1O,4,63,90*,i,4,i
O=C(CSc1ccc(Cl)cc1)NC(=O)c1ccccc1,0,/,-7,/,2,i
C=C(C)COc1ccc(-c2[nH]ncc2-c2ccc(OC)c(OC)c2)c(O)c1,3,92*,24,i,-24,i
N#C/C(=N\Nc1ccc(S(=O)(=O)N2CCOCC2)cc1)C(N)=S,-2,-2,-10,i,2,i
COc1ccc(/C=C/C(=O)NCc2cnn(C)c2C)cc1COc1ccc(Br)cc1,-2,/,-5,i,18,i
COc1ccc2cc(/C=N/NC(=O)CSCc3ccc([N+](=O)[O-])cc3)c(Cl)nc2c1,12*,15,-3,i,10,i
COC(=O)C1=C(C)N(Cc2ccccc2)C(=NCc2cccc(C(F)(F)F)c2)N[C@H]1c1cccc(F)c1,13*,111*,111*,i,9,i
Clc1ccc(-c2ccc(-c3nn4c(-c5ccco5)nnc4s3)o2)cc1,7,-6,8,i,13,i
CNC(=O)CC12CC3CC(CC(C3)C1)C2,-3,-3,-7,i,9,i
NC(=S)N/N=C/c1ncc(C(F)(F)F)cc1Cl,-4,91*,65,i,-7,i
CC(C)c1ccc(-n2cccc2/C=C2/C(=N)N3C=CSC3=NC2=O)cc1,0,27,33,i,9,i
CC(O)(c1ccc(F)c(F)c1)c1nc(-c2cnc3ccccc3c2)cs1 (stereo unspecified),3,/,/,/,-2,/
O=C(c1ccoc1)N1CCN(c2cc(-c3ccncc3)nc3cc(-c4cccc(Cl)c4)nn23)CC1,8.8*,/,/,/,14,/
COc1ccc(-c2cc([C@H]3[C@@H]4C=CCC[C@@]4(C)C(=O)N3Cc3ccccc3)ccc2F)cc1,-1,122*,-3,i,6,i
COc1cccc(NC(=O)CN(C)C(=O)CSc2ccc3c(c2)OCCO3)c1,-1,/,3,/,3,i
S=c1nc(Cc2ccccc2)[nH]c2ccccc12,1,/,/,i,9,i
COC(=O)c1cc2ccsc2n1CC(=O)Nc1cc(Cl)ccc1OC,-2,65,22,25*,-4,i
O=C(N/N=C(\c1ccccc1)c1ccccn1)c1ccccc1Cl,-1,25,94*,i,-2,i
O=C(NCc1cccnc1)C1C2C=CC(C2)C1C(=O)Nc1cccc(C(F)(F)F)c1 (stereo unspecified),-1,/,/,/,7,/
NC(=O)CC(NC(=O)c1ccc(Br)cc1)c1ccc(N2CCCCCC2)c([N+](=O)[O-])c1 (stereo unspecified),-1,123*,2,i,5,i
O=C(CSc1ncnc2c1oc1ccccc12)Nc1nc2ccccc2s1,8.6*,-13,-17,i,8,i
Cc1ccc(S(=O)(=O)N2CCCC2C(=O)OCC(=O)Nc2ccc3c(c2)OCO3)cc1 (stereo unspecified),2,-8,-4,i,16,i
O=C1NC2(CCCCO2)CO1 (stereo unspecified),0,8,-3,i,-6,-11*
O=C(Nc1ccc(C(=O)Nc2ccccc2Cl)cc1)c1cccnc1,-4,-7,99*,i,14,i
Cc1ccc(S(=O)(=O)N2CCN(C(=O)Cn3c(=O)cnc4ccccc43)CC2)cc1,0,-12,-2,/,0,i
SMILES,MC4R barr agon,CSC inhib,Beta apoptosis,TMEM16A inh,MC4R antag cAMP,TMEM16A act
COCCNC(=S)NC(=O)CC12CC3CC(CC(C3)C1)C2,8.3*,42,1,i,-10,i
O=S(=O)(Nc1ncnc2sc3c(c12)CCC3)c1ccc2ccccc2c1,0,/,-1,100*,3,i
CCCc1cc(C(=O)Nc2cccc(-c3nn[nH]n3)c2)sc1C,-2,/,/,/,9,/
O=C1/C(=C/c2cccc([N+](=O)[O-])c2)CCc2ccccc21,2,-8,-2,i,-6,i
CCC(CC)C(=O)Oc1c(Sc2ccccc2[N+](=O)[O-])c(C)nn1C(C)(C)C,0,43,18,i,18,-10*
COc1ccc(C(=O)/C=C/c2ccccc2)c(OC)c1,-1,-11,/,i,3,i
Nc1c2c(nc3sc4c(c13)CCCCC4)CCCCC2,0,71,27,25*,2,i
CC(=O)c1ccc(-c2ccc([C@H]3[C@H]4C=CC[C@@H](C)[C@@H]4C(=O)N3Cc3ccccc3)c(F)c2)cc1,0,75*,9,i,5,i
O=C(Nc1ccccc1)c1ccccc1OCC(O)CN1C(=O)c2ccccc2S1(=O)=O (stereo unspecified),0,0,0,100*,3,i
C[C@H]1[C@H](C)CC[C@]2(C(=O)O)CC[C@]3(C)C(=CC[C@@H]4[C@@]5(C)C[C@@H](O)[C@H](O)C(C)(C)[C@@H]5CC[C@]43C)[C@H]12,1,95*,2,i,2,-9.7*
COc1cccc(NC(=O)Nc2nc(SC(C)(C)C)ns2)c1,1,96*,/,i,-5,i
NC(=O)C1CCN(CC(=O)Nc2cc(Cl)ccc2Oc2ccccc2)CC1,0,-4,-8,i,6,i
COc1ccc(-n2c(CN3CCOCC3)nc3ccc([N+](=O)[O-])cc3c2=O)c(OC)c1,-1,-1,4,i,5,i
Cc1csc2nc(CSc3nncn3-c3ccccc3)c(Br)n12,-1,-14,-4,i,8,i
CC(=O)Nc1cccc(-c2csc(C(C)(O)c3ccc(F)c(F)c3)n2)c1 (stereo unspecified),2,/,/,/,-2,/
C[C@H]1[C@H](C)CC[C@]2(C)CC[C@]3(C)C(=CC[C@@H]4[C@@]5(C)CC[C@@H](O)[C@](C)(C(=O)O)[C@@H]5CC[C@]43C)[C@H]12,/,77*,-4,i,/,/
CC(C)(C)c1ccc(OCC(=O)N/N=C/c2cc(Br)ccc2OC(=O)c2ccco2)cc1,-1,101*,4,i,10,i
COc1ccc(/C=C2\SC(=S)N(Cc3cccnc3)C2=O)cc1C,-1,80*,-3,i,3,i
Cc1ccc(-c2nc(CCNC(=O)c3ccco3)cs2)cc1,-1,0,5,25*,-3,i
CCOC(=O)COc1ccc2ccccc2c1/C=C/[N+](=O)[O-],-1,-8,106*,i,12,i
Cc1cccc(OCC(=O)Nc2ccccc2N2CCCC2)c1C,2,80*,-3,i,5,i
Cc1nn(CCc2nn[nH]n2)c2nc(-c3ccc(C4CCCCC4)cc3)cc(C(F)(F)F)c12,0,110*,32,100*,3,i
